Results on three compounds are retold here after ChEMBL document CHEMBL1255293, “In vitro susceptibility of various genotypic strains of Toxoplasma gondii to pyrimethamine, sulfadiazine, and atovaquone” (Antimicrob Agents Chemother, 2008).

What all share (assay type): functional, organism-based
The test system of assay [1] is Toxoplasma gondii. The assay can be described thus: Antimicrobial activity against Toxoplasma gondii ENT harboring DHPS Ex2, E474D/Ex3, 156 sil Leu/Ex4, R560K/Ex5, 580 sil Gly/A597E/627 sil Glu mutant gene and DHFR Ex3, 156 sil Leu mutant gene infected in human MRC-5 cells after 72 hrs by ELISA. The following applies: MRC5, 72 h. The method, boiled down:
(§1)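 Tachyzoites freshly harvested from THP-1 cultures inoculated at 0.4 to 1 tachyzoite/10 cells, adjusted per strain, onto confluent MRC-5 fibroblasts. Drugs were stocked at 1 mg/ml in 50% methanol-50% acetone, diluted in RPMI, and added 3 h post-inoculation in four to eight replicate wells. Incubation was 72 h, then methanol fixation. Read-out was ELISA with rabbit anti-Toxoplasma serum and peroxidase anti-rabbit conjugate, TMB substrate, OD 405 nm. IC50 came from linear regression of OD versus log concentration; experiments were run in duplicate.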
A general note: In an ELISA, binding on a coated surface is turned into a signal by an enzyme label.

The test system of assay [2] is Toxoplasma gondii. The assay can be described thus: Antimicrobial activity against Toxoplasma gondii B1 harboring DHPS Ex2, E474D/Ex4, R560K/Ex5, 580 sil Gly/ A597E/627 sil Glu mutant gene and DHFR Ex3, 156 sil Leu mutant gene infected in human MRC-5 cells after 72 hrs by ELISA. Conditions: B1, MRC5, 72 h. The method, boiled down: as §1
The subject of assay [3] is Toxoplasma gondii. The assay can be described thus: Antimicrobial activity against Toxoplasma gondii isolate RMS-1995-ABE harboring DHPS Ex5, A587V mutant gene infected in human MRC-5 cells after 72 hrs by ELISA. Conditions: MRC5, 72 h. In a few lines:
as §1

Assay [4] deals with Toxoplasma gondii. The assay can be described thus: Antimicrobial activity against Toxoplasma gondii ME49 infected in human MRC-5 cells infected in human MRC-5 cells after 72 hrs by ELISA. Conditions: ME49, MRC5, 72 h. In a few lines: (§2)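 Confluent MRC-5 fibroblasts (3.5 x 10^4 to 4 x 10^4 cells/well) inoculated with tachyzoites freshly harvested from THP-1 cultures, 0.4 to 1 tachyzoite/10 cells adjusted per strain for nonconfluent foci at 72 h. Drugs (stock 1 mg/ml in 50% methanol-50% acetone, diluted in RPMI) added 3 h post-inoculation, four to eight replicate wells per dilution. Cultures incubated 72 h.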

In assay [5] the test system is Toxoplasma gondii. The experiment in a line: Antimicrobial activity against Toxoplasma gondii isolate TRS-2004-REV infected in human MRC-5 cells after 72 hrs by ELISA. Conditions: MRC5, 72 h. In a few lines:
as §2

Assay [6] has as its system Toxoplasma gondii. The assay can be described thus: Antimicrobial activity against Toxoplasma gondii isolate TOU-1998-TRI infected in human MRC-5 cells after 72 hrs by ELISA. The following applies: MRC5, 72 h. In a few lines:
as §2

Assay [7] concerns Toxoplasma gondii. The experiment in a line: Antimicrobial activity against Toxoplasma gondii isolate RMS-2005-HAG infected in human MRC-5 cells after 72 hrs by ELISA. Conditions: MRC5, 72 h. The method, boiled down: as §2
In assay [8] the test system is Toxoplasma gondii. The experiment in a line: Antimicrobial activity against Toxoplasma gondii isolate GRE-1995-MAE infected in human MRC-5 cells after 72 hrs by ELISA. The following applies: MRC5, 72 h. In a few lines: as §2
For assay [9], the system named is Toxoplasma gondii. The assay can be described thus: Antimicrobial activity against Toxoplasma gondii isolate PSP-2005-MUP infected in human MRC-5 cells after 72 hrs by ELISA. Conditions: MRC5, 72 h. The method, boiled down: as §2
Assay [10] concerns Toxoplasma gondii. The experiment in a line: Antimicrobial activity against Toxoplasma gondii isolate GRE-1998-TRA infected in human MRC-5 cells after 72 hrs by ELISA. The following applies: MRC5, 72 h. In a few lines: as §2
In assay [11] the test system is Toxoplasma gondii. The experiment in a line: Antimicrobial activity against Toxoplasma gondii NED infected in human MRC-5 cells after 72 hrs by ELISA. The following applies: MRC5, 72 h. In a few lines: as §2
Assay [12] concerns Toxoplasma gondii. The assay can be described thus: Antimicrobial activity against Toxoplasma gondii isolate RMS-1994-LEF harboring DHPS Ex2, E474D/Ex4, R560K/Ex5, 580 sil Gly; A597E/627 sil Glu mutant gene and DHFR Ex3, 204 sil Ala mutant gene infected in human MRC-5 cells after 72 hrs by ELISA. Conditions: MRC5, 72 h. The method, boiled down:
as §1

Assay [13] has as its system Toxoplasma gondii. The experiment in a line: Antimicrobial activity against Toxoplasma gondii isolate RMS-2003-DJO infected in human MRC-5 cells after 72 hrs by ELISA. The following applies: MRC5, 72 h. The method, boiled down:
as §2

In assay [14] the test system is Toxoplasma gondii. The assay can be described thus: Antimicrobial activity against Toxoplasma gondii isolate RMS-2001-MAU infected in human MRC-5 cells after 72 hrs by ELISA. Conditions: MRC5, 72 h. The method, boiled down: as §2
In assay [15] the test system is Toxoplasma gondii. The experiment in a line: Antimicrobial activity against Toxoplasma gondii isolate GUY-2003-MEL harboring DHPS Ex2, E474D/Ex4, R560K/Ex5, 580 sil Gly/ A597E/627 sil Glu mutant gene and DHFR Ex2, 145 sil Val mutant gene infected in human MRC-5 cells after 72 hrs by ELISA. Conditions: MRC5, 72 h. The method, boiled down: as §1
The subject of assay [16] is Toxoplasma gondii. The assay can be described thus: Antimicrobial activity against Toxoplasma gondii RH harboring DHPS Ex2, E474D/Ex4, R560K/Ex5, 580 sil Gly; A597E/627 sil Glu mutant gene and DHFR Ex3, 156 sil Leu mutant gene infected in human MRC-5 cells after 72 hrs by ELISA. The following applies: MRC5, 72 h. In a few lines:
as §1

As a reminder, the IC50 is the point on the concentration scale where inhibition reaches its midpoint.

SMILES strings stand for the structures. Converted amounts (≈) assume the structure as drawn.

As for `O=C1C(O)=C([C@H]2CC[C@H](c3ccc(Cl)cc3)CC2)C(=O)c2ccccc21` [ATOVAQUONE], the IC50 in the assay with Toxoplasma gondii [1] was determined as 0.07 µg/mL (≈ 0.191 µM); in the assay on Toxoplasma gondii [2], 0.1 µg/mL (≈ 0.273 µM); with Toxoplasma gondii [3] it was 0.11 µg/mL (≈ 0.3 µM); in the assay with Toxoplasma gondii [4], 0.05 µg/mL (≈ 0.136 µM); in the assay on Toxoplasma gondii [5], 0.07 µg/mL (≈ 0.191 µM); with Toxoplasma gondii [6] it was 0.07 µg/mL (≈ 0.191 µM). The IC50 in the assay with Toxoplasma gondii [7] is 0.04 µg/mL (≈ 0.109 µM); with Toxoplasma gondii [8], 0.03 µg/mL (≈ 0.0818 µM); with Toxoplasma gondii [9] it was 0.06 µg/mL (≈ 0.164 µM); in the assay on Toxoplasma gondii [10] it was 0.05 µg/mL (≈ 0.136 µM); with Toxoplasma gondii [11], 0.03 µg/mL (≈ 0.0818 µM); with Toxoplasma gondii [12], 0.04 µg/mL (≈ 0.109 µM). Besides, the IC50 in the assay with Toxoplasma gondii [13] was found to be 0.08 µg/mL (≈ 0.218 µM); in the assay on Toxoplasma gondii [14] it was 0.06 µg/mL (≈ 0.164 µM); with Toxoplasma gondii [15], 0.04 µg/mL (≈ 0.109 µM); in the assay with Toxoplasma gondii [16] it was 0.05 µg/mL (≈ 0.136 µM).
For `CCc1nc(N)nc(N)c1-c1ccc(Cl)cc1` [PYRIMETHAMINE], the concentration for half-maximal inhibition (IC50) was determined as 0.34 µg/mL (≈ 1.37 µM) in the assay on Toxoplasma gondii [1]; 0.35 µg/mL (≈ 1.41 µM) in the assay with Toxoplasma gondii [2]; 0.17 µg/mL (≈ 0.684 µM) in the assay with Toxoplasma gondii [3]; 0.09 µg/mL (≈ 0.362 µM) with Toxoplasma gondii [4]; 0.18 µg/mL (≈ 0.724 µM) with Toxoplasma gondii [5]; 0.15 µg/mL (≈ 0.603 µM) in the assay on Toxoplasma gondii [6]. Also, the 50% inhibitory concentration (IC50) with Toxoplasma gondii [7] was found to be 0.11 µg/mL (≈ 0.442 µM); in the assay with Toxoplasma gondii [8], 0.11 µg/mL (≈ 0.442 µM); with Toxoplasma gondii [9] it was 0.14 µg/mL (≈ 0.563 µM); in the assay with Toxoplasma gondii [10], 0.39 µg/mL (≈ 1.57 µM); in the assay on Toxoplasma gondii [11] it was 0.19 µg/mL (≈ 0.764 µM); in the assay on Toxoplasma gondii [12], 0.07 µg/mL (≈ 0.281 µM). The IC50 amounted to 0.09 µg/mL (≈ 0.362 µM) in the assay with Toxoplasma gondii [13], 0.12 µg/mL (≈ 0.482 µM) in the assay on Toxoplasma gondii [14], 0.25 µg/mL (≈ 1.01 µM) in the assay with Toxoplasma gondii [15] and 0.1 µg/mL (≈ 0.402 µM) in the assay on Toxoplasma gondii [16].
`Nc1ccc(S(=O)(=O)Nc2ncccn2)cc1` [SULFADIAZINE]: the IC50 in the assay on Toxoplasma gondii [1] is 4.28 µg/mL (≈ 17.1 µM); in the assay with Toxoplasma gondii [2], over 50 µg/mL; with Toxoplasma gondii [3] it was over 50 µg/mL; in the assay on Toxoplasma gondii [4], 6.55 µg/mL (≈ 26.2 µM); with Toxoplasma gondii [5], 6.26 µg/mL (≈ 25 µM); in the assay on Toxoplasma gondii [6] it was 2.95 µg/mL (≈ 11.8 µM). Moreover, the half-maximal inhibitory concentration (IC50) in the assay with Toxoplasma gondii [7] was found to be 6.7 µg/mL (≈ 26.8 µM); in the assay on Toxoplasma gondii [8], 14.9 µg/mL (≈ 59.7 µM); in the assay with Toxoplasma gondii [9], 18.8 µg/mL (≈ 75.1 µM); in the assay on Toxoplasma gondii [10] it was 16.8 µg/mL (≈ 67.3 µM); with Toxoplasma gondii [11], 9.25 µg/mL (≈ 37 µM); in the assay on Toxoplasma gondii [12], 9.65 µg/mL (≈ 38.6 µM). Besides, the IC50 in the assay on Toxoplasma gondii [13] is 4.9 µg/mL (≈ 19.6 µM); in the assay with Toxoplasma gondii [14], over 50 µg/mL; in the assay with Toxoplasma gondii [15], 5.35 µg/mL (≈ 21.4 µM); with Toxoplasma gondii [16], 6.52 µg/mL (≈ 26.1 µM).
